Jurkat NFkB inh: lowers PMA/ionomycin-induced NF-kB signal in Jurkat cells. PMA/ionomycin-induced NF-kB luciferase reporter, luminescence. inhibition, % at 4 µM. hit rate 0.53% among 330,000. AID 435003; in the data active = inhibition above about 50%
Mdm2 MdmX PPI: human Mdm2/MdmX binding inhibition; O15151+Q00987; SaOS-2 split-luciferase Mdm2/MdmX complementation, luminescence; inhibition, % at 8 µM; hit rate 3% among 330,000; AID 485346;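 active = inhibition of at least 50% at 8 µM in the primary screen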
Target sequence (O15151 whole entry, looked up): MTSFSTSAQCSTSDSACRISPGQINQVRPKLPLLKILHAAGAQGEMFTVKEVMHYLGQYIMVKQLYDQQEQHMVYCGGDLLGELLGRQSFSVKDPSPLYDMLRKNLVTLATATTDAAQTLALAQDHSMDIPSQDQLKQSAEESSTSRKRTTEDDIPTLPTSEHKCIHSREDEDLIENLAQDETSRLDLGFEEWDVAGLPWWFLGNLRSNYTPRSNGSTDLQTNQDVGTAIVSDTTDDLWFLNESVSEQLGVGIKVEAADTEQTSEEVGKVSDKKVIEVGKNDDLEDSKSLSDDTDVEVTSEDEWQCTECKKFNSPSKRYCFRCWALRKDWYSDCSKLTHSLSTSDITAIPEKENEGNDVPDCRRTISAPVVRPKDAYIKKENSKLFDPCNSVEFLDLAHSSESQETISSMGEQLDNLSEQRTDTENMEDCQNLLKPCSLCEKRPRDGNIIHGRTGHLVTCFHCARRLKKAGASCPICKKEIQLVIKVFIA
Target sequence (Q00987 whole entry, looked up): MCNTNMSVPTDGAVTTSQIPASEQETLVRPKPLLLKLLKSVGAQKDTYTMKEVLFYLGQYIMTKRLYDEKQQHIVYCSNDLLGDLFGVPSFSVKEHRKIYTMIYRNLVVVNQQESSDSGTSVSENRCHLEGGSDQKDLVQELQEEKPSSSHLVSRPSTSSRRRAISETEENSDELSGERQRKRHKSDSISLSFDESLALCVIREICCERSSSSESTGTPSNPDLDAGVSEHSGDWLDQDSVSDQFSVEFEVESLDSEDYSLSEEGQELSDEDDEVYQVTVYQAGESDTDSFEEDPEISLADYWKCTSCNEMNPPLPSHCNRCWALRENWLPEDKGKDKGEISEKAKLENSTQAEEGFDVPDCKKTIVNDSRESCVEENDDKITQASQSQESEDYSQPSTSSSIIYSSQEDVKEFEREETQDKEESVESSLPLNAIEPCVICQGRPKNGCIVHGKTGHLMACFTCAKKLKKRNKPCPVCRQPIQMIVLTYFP
IMP-1 inhibitor: inhibitors of Pseudomonas aeruginosa IMP-1 metallo-beta-lactamase; purified IMP-1, nitrocefin hydrolysis, epi-absorbance fluorescence; inhibition, % at 5.6 µM; hit rate 0.45% among 290,000;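 active = inhibition above the mean plus 3 SD of all compounds in the same screening run, cut at about 4.5% in these data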;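 also: 0% = IMP-1 with DMSO and 100% = DMSO wells lacking enzyme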
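Assay system: purified IMP-1; Quantity: IMP-1 0.2 nM before substrate addition; Medium: HEPES buffer pH 7.1 with ZnSO4 and Brij 35; Incubation: 15 min enzyme–compound preincubation, then 25 min nitrocefin reaction, 25 °C; Signal: fluorescence quenching readout, ex 480/em 530 nm; Controls: DMSO with and without IMP-1; Repeats: singlicate testing.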
VIM-2 inhibitor: inhibitors of Pseudomonas aeruginosa VIM-2 metallo-beta-lactamase; hit rate 0.89% among 290,000; inhibition, % at 5.6 µM; purified VIM-2, nitrocefin hydrolysis, epi-absorbance fluorescence;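 active = inhibition above the mean of all tested compounds plus 3 SD, cutoff set per screening run, cut at about 7.5% in these data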;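 also: red hydrolysis product quenches plate fluorescence so inhibitors raise well fluorescence; 0% = enzyme with DMSO and 100% = DMSO without enzyme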
aSyn 5UTR inh: MLPCN primary screen, SNCA 5' untranslated region | alpha-synuclein 5'UTR reporter, inhibitor activity | inhibition, % (tested at 7.5 µM) | hit rate 0.82% among 300,000 | AID 1813; in the data active = inhibition above about 60%;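 also: H4 neuroglioblastoma cells stably carrying SNCA 5'UTR luciferase fusion; 0% = DMSO wells and 100% = positive control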
697 NFkB inh: inhibitors of the PMA/ionomycin-induced NF-kB reporter in 697 B cells; 697 B-cell NF-kB luciferase reporter, 16 h; inhibition, % at 4 µM; hit rate 0.33% among 330,000; AID 435022; in the data active = inhibition above about 35%
Mdm2-MdmX conf: human Mdm2/MdmX binding inhibition, confirmed; luminescent assay; inhibition, % at 8 µM; hit rate 55% among 10,000; shares compounds with Mdm2 MdmX PPI; in the data active = inhibition above about 40%
FLuc counter: inhibits full-length luciferase, flagging false Mdm2/MdmX hits; shares compounds with Mdm2 MdmX PPI; inhibition, % at 8 µM; hit rate 77% among 6,200; SaOS-2 full-length luciferase counterscreen, luminescence; AID 504607;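 active = mean inhibition at 8 µM reaching about 37%, which flags the compound as non-specific, limit read from the data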;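 also: p53-null SaOS-2 cells with luciferase driven by a doxycycline-inducible promoter; compound on cells about two nights before reading with doxycycline added after day one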
The depositor's hits bear a star; ? = inconclusive; / = no result shown. Shown are actives, neighbours in structure and some others; about 4.7% of the full set was active somewhere.

SMILES | Jurkat NFkB inh | Mdm2 MdmX PPI | IMP-1 inhibitor | VIM-2 inhibitor | aSyn 5UTR inh | 697 NFkB inh | Mdm2-MdmX conf | FLuc counter
Cc1cc(N)ccc1NC(=O)c1ccccc1 | -0.7 | 8.5 | -1.8 | -0.3 | -31.9 | 17.7 | / | /
COc1ccc(CN2C(=O)/C(=C/c3ccncc3)SC2=S)cc1 | 1.2 | 75.3* | 0.0 | -1.3 | -44.7 | 23.6 | 76.5* | 38.6*
COC(=O)c1[nH]c2c(c1C)C(=O)CCC2 | 8.5 | 20.9 | -0.2 | 0.2 | -7.3 | -5.2 | / | /
COc1ccc(OC)c(C2C(C(=O)c3ccccc3)=C(C)Nc3nc4ccccc4n32)c1 (configuration not stated) | -37.7 | 98.3* | -0.3 | -3.7 | 22.4 | 1.5 | 76.4* | 80.3*
COc1ccc(/C=C2\SC(=S)N(CCC(=O)NC3=NCCS3)C2=O)cc1OC | 0.0 | 7.2 | -3.1 | -2.6 | 46.5 | 34.6 | / | /
C/C=C/C1=CC(=O)C[C@H](c2ccc3c(c2)OCO3)C1 | 0.6 | 35.2 | / | / | / | 7.1 | / | /
CN(C)CCCN(C(=O)c1ccc(S(=O)(=O)N(C)Cc2ccccc2)cc1)c1nc2cc3c(cc2s1)OCO3 | -3.0 | 57.0* | -0.7 | -1.3 | 46.6 | -5.2 | 30.9 | /
O=C(Nc1ccc(Cl)cc1)c1nc[nH]c1C(=O)NCCN(CCNC(=O)c1[nH]cnc1C(=O)Nc1ccc(Cl)cc1)CCNC(=O)c1[nH]cnc1C(=O)Nc1ccc(Cl)cc1 | 3.3 | 100.5* | / | / | / | -10.1 | 97.5* | 55.7*
C[C@H]1CN([C@@H](C)CO)C(=O)c2cc(NC(=O)C3CCCCC3)ccc2O[C@H]1CN(C)Cc1ccc(-c2ccccc2)cc1 | 11.6 | 81.3* | / | / | / | 26.6 | 23.4 | /
Oc1ccc(CNc2ccccc2)c2cccnc12 | -8.2 | 85.9* | -1.2 | -2.2 | 20.9 | -8.7 | 44.0* | 50.9*
CC(=O)OC[C@H]1O[C@@H](O/N=C/C[C@@H]2C=C[C@H](OC(C)=O)[C@@H](COC(C)=O)O2)[C@H](OC(C)=O)[C@@H](OC(C)=O)[C@@H]1OC(C)=O | 14.3 | 3.9 | -0.4 | -0.9 | -15.0 | -9.4 | / | /
Cc1nc(S(=O)(=O)N(C)c2ccccc2)c(C#N)c(C)c1Cl | 13.3 | 96.2* | 0.0 | 0.5 | -76.5 | -0.5 | 93.4* | 57.4*
COC(=O)CN(C#N)c1nc(NC(C)C)nc(NC(C)C)n1 | 13.6 | 13.4 | -2.8 | -2.6 | -1.9 | 0.9 | / | /
O=C(NC(=S)Nc1nc(-c2ccc([N+](=O)[O-])cc2)cs1)c1ccco1 | -27.1 | 55.0* | 62.5* | -4.9 | -60.7 | -38.3 | 27.6 | /
CCN(CC)CCCN=C1N[C@@H](c2cccc(F)c2)C(C(=O)OC)=C(C)N1Cc1ccccc1 | 20.6 | 99.6* | / | / | / | 20.2 | 83.1* | 58.7*
COc1ccc(N(C)S(=O)(=O)c2cccc(C(=O)OCC(=O)N3CC(C)CC(C)C3)c2)cc1 (configuration not stated) | 13.5 | -2.6 | / | / | / | -6.7 | / | /
COc1ccc(CN2CCc3ccccc3C2)cc1Br | -7.8 | -6.3 | -0.3 | 0.0 | 13.3 | -30.0 | / | /
O=C(Nc1nnc(S(=O)(=O)N2CCCCC2)s1)c1ccc(Cl)cc1 | 10.1 | 5.9 | -4.0 | -3.1 | 22.2 | -24.1 | / | /
CCOC(=O)c1c(NC(=O)Cn2nc([N+](=O)[O-])c(Br)c2C)sc2c1CCC(C)C2 (configuration not stated) | -0.5 | 58.1* | -0.7 | -1.8 | 41.4 | -7.8 | 8.8 | /
Cc1ccccc1NC(=S)N1CCC(NC(=O)c2ccco2)CC1 | 0.0 | 1.7 | -3.3 | -3.6 | 17.2 | 15.5 | / | /
CC(=O)c1cc2c(cc1NC(=O)c1ccc(Cl)cc1)OCCO2 | -12.6 | 56.9* | -1.9 | -0.5 | 22.7 | 13.0 | 6.6 | /
CCOc1ccc(OCc2cccc(C(=O)N3CCCC3)c2)cc1 | 6.9 | 10.8 | -4.8 | -3.6 | -4.1 | -66.8 | / | /
COC(=O)C1=C(C)N(Cc2ccccc2)C(=NCc2ccccc2)N[C@H]1c1cccc(F)c1 | 17.1 | 74.2* | -5.8 | -1.8 | -0.3 | 7.2 | 37.6 | 47.0*
Cc1ccccc1NCc1ccc(O)c2ncccc12 | 45.8 | 83.9* | -0.8 | -0.9 | 49.2 | -24.7 | 76.0* | 41.3*
COc1cc(C#Cc2c(C=O)n(C)c3ccccc23)cc(OC)c1 | -4.6 | 65.6* | / | / | / | -9.6 | 39.0 | 77.8*
SMILES | Jurkat NFkB inh | Mdm2 MdmX PPI | IMP-1 inhibitor | VIM-2 inhibitor | aSyn 5UTR inh | 697 NFkB inh | Mdm2-MdmX conf | FLuc counter
Cn1c(=O)cc(OCCCC(=O)NCc2ccc(F)cc2Cl)c2ccccc21 | -4.8 | 56.6* | -3.7 | -0.6 | 4.7 | 8.4 | 19.7 | /
Cc1ccc(N2CCN(c3ncccc3[N+](=O)[O-])CC2)c(C)c1 | -32.4 | -1.5 | -5.0 | -1.3 | -20.7 | 4.2 | / | /
O=C(Cc1ccc(S(=O)(=O)N2CCOCC2)s1)Nc1ccccc1Br | -10.2 | 66.0* | -2.2 | -1.0 | 8.4 | -25.2 | 0.2 | /
O=c1cc(-c2ccccc2)[nH]n1-c1nc2ccccc2[nH]1 | 5.3 | 94.9* | -5.0 | -0.7 | -7.0 | -3.6 | 25.4 | /
O=C(Cn1nnc(-c2ccc(F)cc2)n1)Nc1cccc(S(=O)(=O)N2CCCC2)c1 | 9.9 | 26.2 | / | / | / | -3.8 | / | /
Cc1ccc(N2C(=O)c3cccc4c([N+](=O)[O-])ccc(c34)C2=O)c2cccnc12 | 32.5 | 91.8* | -3.0 | -1.4 | ? | -45.0 | 59.9* | 59.9*
CCC(NC(=S)NCc1ccc(F)cc1)c1ccc(C(C)C)cc1 (configuration not stated) | 3.2 | 75.7* | -1.4 | -1.8 | 5.9 | -13.3 | 22.7 | /
CC(=O)N1c2ccc(S(=O)(=O)N3CCC(C(=O)Nc4ccccn4)CC3)cc2CC1C (configuration not stated) | 4.6 | 25.1 | -2.8 | -6.7 | 3.1 | 2.8 | / | /
COc1cc(Br)cc(/C=C/c2ccc3cccc(O)c3n2)c1OC | -4.2 | 65.4* | -3.6 | -2.8 | 42.3 | -6.5 | 26.1 | /
COc1ccc(C2c3c(ncn(CCCO)c3=N)Oc3ccc4ccccc4c32)cc1OC (configuration not stated) | 13.6 | 43.8 | -2.1 | -1.8 | 10.3 | 5.5 | / | /
Nc1[nH]ncc1S(=O)(=O)c1ccccc1 | 12.2 | 15.7 | -1.8 | -1.6 | -5.2 | 13.6 | / | /
COC(=O)N/N=C/c1ccc(-c2cc(Cl)ccc2Cl)o1 | 12.6 | -15.6 | 0.2 | 2.1 | 36.5 | 16.0 | / | /
O=C(C[C@H]1C[C@H](C(=O)N2CCCCC2)[C@@]2(CCc3ccccc3)c3[nH]c4ccc(Cl)cc4c3CCN2C1=O)NCCC1=CCCCC1 | / | 77.4* | / | / | / | 16.6 | 25.4 | /
Cc1ccc(N2CCN(C(=S)c3ccc(-c4cccc([N+](=O)[O-])c4)o3)CC2)cc1 | -4.0 | -12.5 | -0.2 | -0.9 | -11.3 | -4.8 | / | /
COc1ccc2[nH]c(C(=O)O)c(CCNC(C)=O)c2c1 | 0.2 | -12.5 | -0.8 | 0.6 | 10.4 | 5.4 | / | /
COc1ccc(NC(=O)CSc2nc3ccccc3c(=O)n2CCCO)cn1 | -9.5 | 14.9 | / | / | / | 8.0 | / | /
